Laboratory results reported in ChEMBL document CHEMBL1124002, “Antiallergy agents. 1. Substituted 1,8-naphthyridin-2(1H)-ones as inhibitors of SRS-A release” (J Med Chem, 1988).
Blank lines part the entries; values can stand above or below the compound they belong to.

How the values were obtained:
Type in all cases: functional
Cavia porcellus [1] = organism: Cavia porcellus; experiment: Percent inhibition of SRS-A release in vitro at a dose of 10 uM in guinea pig
Procedure, shortened: (§1)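 Male Hartley guinea pigs were sensitized with ovalbumin (5 mg ip + 5 mg sc on day 1, 5 mg ip on day 4). About 400 mg chopped lung was preincubated with compound for 12 min at 37 °C in Tyrode's with 10 mM cysteine, then challenged with 20 μg/mL ovalbumin (final) for 0.25 h. SRS-A in ethanol-extracted supernatant was bioassayed on mepyramine-treated ileum against a rat SRS-A standard. Results are % inhibition versus vehicle, from 3-4 lungs.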

Cavia porcellus [2] = experiment: Percent inhibition of bronchospasm in vivo at a dose of 25 mg/kg in guinea pig; settings: Bronchiole
Procedure, shortened: (§2)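 Guinea pigs were sensitized with ovalbumin and used 3-4 weeks later. They were fasted and anesthetized with dialurethane ip. Compounds were given orally 2 h before challenge. Propranolol 1 mg/kg, indomethacin 5 mg/kg and mepyramine 2 mg/kg were given iv 15 min before a 0.5 min aerosol of 0.5% ovalbumin through the tracheal cannula. The rise in inflation pressure measured bronchoconstriction. Results are % inhibition, 4-5 animals per group.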

Cavia porcellus [3] = experiment: Percent inhibition of bronchospasm in vivo at a dose of 12.5 mg/kg in guinea pig; settings: Bronchiole; procedure, shortened: as §2
Cavia porcellus [4] = organism: Cavia porcellus; experiment: Inhibitory activity against SRS-A release in guinea pig; 0.05-14 uM; procedure, shortened: as §1
Cavia porcellus [5] = experiment: Effective oral dose required to inhibit bronchospasm in guinea pig; 0.9-12.8 mg/kg; settings: Bronchiole; procedure, shortened: as §2
Cavia porcellus [6] = organism: Cavia porcellus; experiment: Inhibitory activity against SRS-A release in guinea pig; 0.01-19 uM; procedure, shortened: as §1
Cavia porcellus [7] = experiment: Effective oral dose required to inhibit bronchospasm in guinea pig; settings: Bronchiole; procedure, shortened: as §2
Cavia porcellus [8] = experiment: Percent inhibition of bronchospasm when administered at a dose of 1 mg/kg in guinea pig; settings: Bronchiole
Procedure, shortened: (§3)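 Ovalbumin-sensitized, anesthetized guinea pigs received iv propranolol 1 mg/kg, indomethacin 5 mg/kg and mepyramine 2 mg/kg, then a 0.5 min aerosol challenge with 0.5% ovalbumin 15 min later. The agent was given intravenously. The rise in inflation pressure was scored as % inhibition of bronchospasm.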

Cavia porcellus [9] = experiment: Percent inhibition of bronchospasm when administered at a dose of 2.5 mg/kg in guinea pig; settings: Bronchiole; procedure, shortened: as §3
Cavia porcellus [10] = experiment: Percent inhibition of bronchospasm when administered at a dose of 5 mg/kg in guinea pig; settings: Bronchiole; procedure, shortened: as §3
Cavia porcellus [11] = experiment: Percent inhibition of bronchospasm in vivo for a dose of 5 mg/kg in guinea pig; settings: Bronchiole, read-out: Inhibition; procedure, shortened: as §3
Cavia porcellus [12] = experiment: Percent inhibition of bronchospasm administered intravenously at a dose of 5 mg/kg in guinea pig; settings: Bronchiole, route intravenous; procedure, shortened: as §3
Cavia porcellus [13] = organism: Cavia porcellus; experiment: Inhibitory activity against sulfidopeptide leukotriene release in guinea pig

SMILES: CCCCc1c(O)c2cccnc2n(-c2cccc(SC)c2)c1=O
inhibition at 10 µM (Cavia porcellus [1]): 62%
inhibition in vivo at 25 mg/kg (Cavia porcellus [2]): 55%

SMILES: CCCCCc1c(O)c2cccnc2n(-c2ccccc2)c1=O
inhibition at 10 µM (Cavia porcellus [1]): 49%
inhibition in vivo at 25 mg/kg (Cavia porcellus [2]): 42%

SMILES: CCCCc1c(O)c2cccnc2n(-c2ccc(OC)cc2)c1=O
inhibition at 10 µM (Cavia porcellus [1]): 87%
inhibition in vivo at 25 mg/kg (Cavia porcellus [2]): 51%

SMILES: CCCCc1c(O)c2cccnc2n(-c2ccccc2C)c1=O
inhibition at 10 µM (Cavia porcellus [1]): 55%
inhibition in vivo at 25 mg/kg (Cavia porcellus [2]): 9%

SMILES: CCCCc1c(O)c2cccnc2n(-c2ccc(SC)cc2)c1=O
inhibition at 10 µM (Cavia porcellus [1]): 86%
inhibition in vivo at 25 mg/kg (Cavia porcellus [2]): 8%

SMILES: C#CCOc1c(CC#C)c(=O)n(-c2ccccc2)c2ncccc12
inhibition at 10 µM (Cavia porcellus [1]): 62%
inhibition in vivo at 12.5 mg/kg (Cavia porcellus [3]): 0%

SMILES: CCCCCCCCc1c(O)c2cccnc2n(-c2ccccc2)c1=O
inhibition at 10 µM (Cavia porcellus [1]): 51%
inhibition in vivo at 25 mg/kg (Cavia porcellus [2]): 0%

SMILES: CCCCc1c(O)c2cc(O)cnc2n(-c2ccccc2)c1=O
inhibition at 10 µM (Cavia porcellus [1]): 69%
inhibition in vivo at 25 mg/kg (Cavia porcellus [2]): 0%

IC50 (Cavia porcellus [4]): 980 nM
SMILES: C=CCc1c(O)c2cccnc2n(-c2ccccc2OC)c1=O
ED50 (Cavia porcellus [5]): 3.7 mg/kg
inhibition at 10 µM (Cavia porcellus [1]): 69%
inhibition in vivo at 25 mg/kg (Cavia porcellus [2]): 90%

IC50 (Cavia porcellus [6]): 240 nM
SMILES: CCCCc1c([O-])c2cccnc2n(-c2ccccc2)c1=O.[Na+]
ED50 (Cavia porcellus [7]): 14 mg/kg
inhibition at 10 µM (Cavia porcellus [1]): 56%
inhibition in vivo at 12.5 mg/kg (Cavia porcellus [3]): 68%

SMILES: CCCCc1c(OC(C)=O)c2cccnc2n(-c2ccc(OC)cc2)c1=O
inhibition at 10 µM (Cavia porcellus [1]): 64%
inhibition in vivo at 25 mg/kg (Cavia porcellus [2]): 32%

SMILES: Cc1c(O)c2cccnc2n(-c2ccccc2)c1=O
inhibition at 10 µM (Cavia porcellus [1]): 52%
inhibition in vivo at 25 mg/kg (Cavia porcellus [2]): 33%

SMILES: CCCCc1c(OCCCN(C)C)c2cccnc2n(-c2ccccc2)c1=O
inhibition at 10 µM (Cavia porcellus [1]): 0%
inhibition in vivo at 25 mg/kg (Cavia porcellus [2]): 13%

SMILES: CCCCc1c(O)c2cc(Br)cnc2n(-c2ccccc2)c1=O
inhibition at 10 µM (Cavia porcellus [1]): 73%
inhibition in vivo at 25 mg/kg (Cavia porcellus [2]): 5%

SMILES: CCCCc1c(O)c2cccnc2n(-c2ccc(Oc3ccccc3)cc2)c1=O
inhibition at 10 µM (Cavia porcellus [1]): 54%
inhibition in vivo at 25 mg/kg (Cavia porcellus [2]): 0%

SMILES: CCCCc1c(O)c2cccnc2n(-c2ccc(OC)c(OC)c2)c1=O
inhibition at 10 µM (Cavia porcellus [1]): 57%
inhibition in vivo at 25 mg/kg (Cavia porcellus [2]): 0%

SMILES: C=CCc1c(O)c2cccnc2n(-c2cccc(C(F)(F)F)c2)c1=O
inhibition at 10 µM (Cavia porcellus [1]): 50%
inhibition in vivo at 25 mg/kg (Cavia porcellus [2]): 0%

SMILES: CC(O)CCc1c(O)c2cccnc2n(-c2ccccc2)c1=O (stereo unspecified)
inhibition at 10 µM (Cavia porcellus [1]): 53%
inhibition in vivo at 25 mg/kg (Cavia porcellus [2]): 32%

SMILES: CCCCc1c(O)c2cccnc2n(-c2ccc3c(c2)CCC3)c1=O
inhibition at 10 µM (Cavia porcellus [1]): 55%
inhibition in vivo at 25 mg/kg (Cavia porcellus [2]): 1%

SMILES: CCCc1c(OCC(O)COc2ccc3c(=O)cc(C(=O)O)oc3c2CCC)ccc(C(C)=O)c1O (stereo unspecified) [FPL-55712]
inhibition in vivo at 1 mg/kg (Cavia porcellus [8]): 32%
inhibition in vivo at 2.5 mg/kg (Cavia porcellus [9]): 57%
inhibition in vivo at 5 mg/kg (Cavia porcellus [10]): 68%

SMILES: CCCc1c2c(c(O)c3c(=O)cc(C(=O)O)oc13)CCCC2 [PROXICROMIL]
inhibition in vivo at 5 mg/kg (Cavia porcellus [11]): 0%
inhibition in vivo at 5 mg/kg (Cavia porcellus [12]): 0%

IC50 (Cavia porcellus [13]): ~1000 nM
SMILES: C=CCc1c(OC(C)=O)c2cccnc2n(-c2cccc(Cl)c2)c1=O
ED50 (Cavia porcellus [7]): 0.4 mg/kg
inhibition at 10 µM (Cavia porcellus [1]): 60%

SMILES: C=CCc1c(OC(C)=O)c2cccnc2n(-c2cccc(OC)c2)c1=O
inhibition at 10 µM (Cavia porcellus [1]): 84%
inhibition in vivo at 12.5 mg/kg (Cavia porcellus [3]): 32%

SMILES: CCCCc1c(OC(C)=O)c2cccnc2n(-c2cccc(SC)c2)c1=O
inhibition at 10 µM (Cavia porcellus [1]): 57%
inhibition in vivo at 25 mg/kg (Cavia porcellus [2]): 27%

SMILES: CCCCc1ccc(-n2c(=O)c(CCCC)c(O)c3cccnc32)cc1
inhibition at 10 µM (Cavia porcellus [1]): 50%
inhibition in vivo at 25 mg/kg (Cavia porcellus [2]): 13%
